# According to publication PMC9055277 (RSC Advances, 2020):
# Legend:
# fish sperm DNA (FS-DNA) = experiment: UV-Vis absorption titration of ligands with FS-DNA; assay type: binding; details: on addition of FS-DNA; band 335 nm (1S3), 345 nm (2S3)
# Procedure, shortened: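 FS-DNA stock was in Tris–HCl pH 7.4 (A260/A280 > 1.8). Test compound (10 μM, diluted from water stock in Tris–HCl) was titrated with FS-DNA (0–20 μM). Tubes were shaken and incubated 15 min, then scanned 200–800 nm in triplicate. The spectrum of DNA alone was subtracted. Kb came from the Benesi–Hildebrand plot of [DNA]/(εa − εf) vs [DNA] as slope/intercept.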
# FS-DNA bound to EtBr = experiment: Fluorescence quenching of EtBr–FS-DNA system; assay type: binding, fish; details: EtBr–FS-DNA (DNA : EtBr 10 : 1), ligand 0–70 μM, Stern–Volmer equation
# Procedure, shortened: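 FS-DNA stock in Tris–HCl pH 7.4, kept at 4 °C for up to 72 h, with purity checked by A260/A280 > 1.8. EtBr stock (3.0 × 10⁻³ mol L⁻¹, ethanol) was made fresh. DNA and EtBr were premixed 15 min at 25 °C. Ligand was diluted from water stock in Tris–HCl, added, and incubated 15 min. Slits were 5/10 nm. KSV is the slope of I₀/I vs [Q].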
# [1] = tested on: Salmonella typhimurium TA98; experiment: Salmonella/microsome test; assay type: cell-based
# [2] = tested on: Salmonella typhimurium TA100; experiment: Salmonella/microsome test; assay type: cell-based
# [3] = TA98, absence of metabolic activation system (−S9)
# [4] = TA98, presence of metabolic activation system (+S9), 2S3: at 0.40, 0.20 and 0.10 mg per plate
# [5] = TA100, absence of metabolic activation system (−S9)
# [6] = TA100, presence of metabolic activation system (+S9)
# [7] = −S9, control set of the 2S3 experiment (concentration cell empty)
Compound,Hypochromism (fish sperm DNA (FS-DNA)) [%],quenching constant KSV (FS-DNA bound to EtBr) [M⁻¹],revertant colonies TA98 +S9 ([1]; 0.02 mg per plate),revertant colonies TA98 −S9 ([1]; 0.02 mg per plate),revertant colonies TA98 +S9 ([1]; 0.05 mg per plate),revertant colonies TA98 −S9 ([1]; 0.05 mg per plate) [b3],revertant colonies TA98 +S9 ([1]; 0.10 mg per plate),revertant colonies TA98 −S9 ([1]; 0.10 mg per plate),revertant colonies TA98 +S9 ([1]; 0.20 mg per plate),revertant colonies TA98 −S9 ([1]; 0.20 mg per plate),revertant colonies TA98 +S9 ([1]; 0.40 mg per plate),revertant colonies TA98 −S9 ([1]; 0.40 mg per plate),"effect on number of revertant colonies (mutagenicity), in words [1, 3]","effect on number of revertant colonies (mutagenicity), in words [1, 4]",revertant colonies TA100 +S9 ([2]; 0.02 mg per plate),revertant colonies TA100 −S9 ([2]; 0.02 mg per plate),revertant colonies TA100 +S9 ([2]; 0.05 mg per plate) [a2b3],revertant colonies TA100 −S9 ([2]; 0.05 mg per plate) [a3b3],revertant colonies TA100 +S9 ([2]; 0.10 mg per plate),revertant colonies TA100 −S9 ([2]; 0.10 mg per plate),other results
"NC(=O)COc1cc(OCC(N)=O)c2c(=O)c(OCC(N)=O)c(-c3ccc(OCC(N)=O)c(OCC(N)=O)c3)oc2c1 [1S3, 2,2′,2′′-((2-(3,4-bis(2-amino-2-oxoethoxy)phenyl)-4-oxo-4H-chromene-3,5,7-triyl)tris(oxy))triacetamide]",22.54,18300,9.00 ± 0.44 a3b3,12.00 ± 1.41 a1b3,7.80 ± 1.11 a2b3,14.40 ± 2.20,14.00 ± 2.60 b3,12.20 ± 0.66 a2b3,11.20 ± 2.97 b3,13.20 ± 1.01 a1b3,7.20 ± 1.68 a1b3,11.60 ± 1.63 a1b3,did not cause any detectable increase,did not cause any detectable increase,47.00 ± 7.16 a3b3,112.40 ± 3.28 a3b3,48.80 ± 12.85,94.00 ± 8.43,62.00 ± 4.95 a3b3,85.00 ± 7.17 a3b3,"revertant colonies TA100 +S9 ([2]; 0.20 mg per plate): 47.00 ± 6.73 a3b3; revertant colonies TA100 −S9 ([2]; 0.20 mg per plate): 80.20 ± 10.65 a2b3; revertant colonies TA100 +S9 ([2]; 0.40 mg per plate): 82.20 ± 5.37 a3b3; revertant colonies TA100 −S9 ([2]; 0.40 mg per plate): 88.80 ± 14.07 a2b3; effect on number of revertant colonies (mutagenicity), in words [2, 5]: did not cause any detectable increase; effect on number of revertant colonies (mutagenicity), in words [2, 6]: did not cause any detectable increase"
"[N-]=[N+]=[N-].[Na+] [SA, sodium azide, reference compound]",–,–,–,–,–,–,–,–,–,–,–,–,–,–,–,–,–,–,–,–,"revertant colonies TA100 −S9, positive control ([2]; 1 μg mL^−1, −S9, control set of the 1S3 experiment): 1497.2 ± 230.28; revertant colonies TA100 −S9, positive control [2, 7]: 1506.40 ± 114.82"
"NC(=O)COc1ccc(-c2cc(=O)c3c(OCC(N)=O)cc(OCC(N)=O)cc3o2)cc1 [2S3, 2,2′-((2-(4-(2-Amino-2-oxoethoxy)phenyl)-4-oxo-4H-chromene-5,7-diyl)bis(oxy))diacetamide]",20.91,19600,15.60 ± 2.52 b3,17.00 ± 1.00 b3,18.40 ± 1.74 b3,17.40 ± 1.12,25.40 ± 1.83 a2b3,20.00 ± 2.25 b3,22.00 ± 1.37 a2b3,16.60 ± 1.80 b3,24.60 ± 2.11 a2b3,19.20 ± 2.08 b3,did not cause an increase,statistically significant increase,187.40 ± 18.93 a1b3,182.40 ± 9.15 a2b3,190.80 ± 11.16,195.40 ± 6.96,196.60 ± 15.75 a2b3,185.60 ± 7.20 a2b3,"revertant colonies TA100 +S9 ([2]; 0.20 mg per plate): 183.60 ± 9.35 a2b3; revertant colonies TA100 −S9 ([2]; 0.20 mg per plate): 200.00 ± 8.44 a2b3; revertant colonies TA100 +S9 ([2]; 0.40 mg per plate): 210.40 ± 2.31 a3b3; revertant colonies TA100 −S9 ([2]; 0.40 mg per plate): 171.40 ± 8.55 a1b3; effect on number of revertant colonies (mutagenicity), in words [2, 5]: significantly increased; effect on number of revertant colonies (mutagenicity), in words [2, 6]: significantly increased"
"Nc1ccc([N+](=O)[O-])cc1N [NPD, 4-nitro-o-phenylenediamine, reference compound]",–,–,–,–,–,–,–,–,–,–,–,–,–,–,–,–,–,–,–,–,"revertant colonies TA98 −S9, positive control ([1]; 200 μg mL^−1, −S9, control set of the 1S3 experiment): 4260 ± 291.75; revertant colonies TA98 −S9, positive control [1, 7]: 3808.40 ± 221.78"
